Reference: ChEMBL document CHEMBL1133544, “Formaldehyde-induced alkylation of a 2'-aminoglucose rebeccamycin derivative to both A.T and G.C base pairs in DNA” (J Med Chem, 2000)
Where “and” joins values, the source holds several entries; their conditions need not be identical. Equal entries are not always repeated.

Tests used:
[1] = Delta Tm value ( Tmdrug-DNA )-TmDNA ) was obtained for the covalently cross-linked compound in the absence of formaldehyde using calf thymus DNA.; format: ADME; details: cattle
In short: (§1)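 Drug added to nucleic acid at the stated drug/DNA ratio with no HCHO, in BPE buffer pH 7.0 (6 mM Na2HPO4, 2 mM NaH2PO4, 1 mM EDTA). DNA or polynucleotide at 20 μM nucleotide. Absorbance read at 260 nm while heating 20–100 °C at 1 °C/min. Tm taken as the midpoint of the hyperchromic transition; ΔTm = Tm(drug–DNA) − Tm(DNA). Duplicate determinations at each drug concentration.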

[2] = Delta Tm value ( Tmdrug-DNA )-TmDNA ) was obtained for the covalently cross-linked compound in the presence of formaldehyde using twice of poly(dA-dT) at 0.05 M; format: ADME
In short: (§2)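 The preformed drug–nucleic acid complex, at the stated drug/DNA ratio, was treated with HCHO before melting. Melting was done in BPE buffer pH 7.0 with 20 μM nucleotide, monitored at 260 nm, heating 20–100 °C at 1 °C/min. Tm is the hyperchromic transition midpoint, and ΔTm is taken relative to free nucleic acid. Each drug concentration was run in duplicate.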

[3] = Delta Tm value ( Tmdrug-DNA )-TmDNA ) was obtained for the covalently cross-linked compound in the presence of formaldehyde using twice of poly(dA-dT) at 0.1 M; format: ADME; in short: as §2
[4] = Delta Tm value ( Tmdrug-DNA )-TmDNA ) was obtained for the covalently cross-linked compound in the presence of formaldehyde using twice of poly(dA-dT) at 0.25 M; format: ADME; in short: as §2
[5] = Delta Tm value ( Tmdrug-DNA )-TmDNA ) was obtained for the covalently cross-linked compound in the presence of formaldehyde using twice of poly(dA-dT) at 0.5 M; format: ADME; in short: as §2
[6] = Delta Tm value ( Tmdrug-DNA )-TmDNA ) was obtained for the covalently cross-linked compound in the presence of formaldehyde using twice of poly(dI-dC) at 0.05 M; format: ADME; in short: as §2
[7] = Delta Tm value (Tm(drug-DNA)-Tm(DNA)) was determined for the covalently cross-linked compound in the presence of formaldehyde using calf thymus DNA at 0.05 M; format: ADME; details: cattle; in short: as §2
[8] = Delta Tm value (Tm(drug-DNA)-Tm(DNA)) was determined for the covalently cross-linked compound in the presence of formaldehyde using twice of poly(dI-dC) at 0.25 M; format: ADME; in short: as §2
[9] = Delta Tm value (Tm(drug-DNA)-Tm(DNA)) was obtained for the covalently cross-linked compound in the absence of formaldehyde using twice of poly(dI-dC); format: ADME; in short: as §1
[10] = Delta Tm value (Tm(drug-DNA)-Tm(DNA)) was obtained for the covalently cross-linked compound in the absence of formaldehyde using twice of poly(dI-dC) at 0.05 M; format: ADME; in short: as §1
[11] = Delta Tm value (Tm(drug-DNA)-Tm(DNA)) was obtained for the covalently cross-linked compound in the absence of formaldehyde using twice of poly(dI-dC) at 0.25 M; format: ADME; in short: as §1
Bos taurus [12] = species: Bos taurus; assay: Delta Tm value ( Tmdrug-DNA )-TmDNA ) was obtained for the covalently cross-linked compound in the absence of formaldehyde using calf thymus DNA at 0.05 M; format: ADME; details: cattle; in short: as §1
Bos taurus [13] = species: Bos taurus; assay: Delta Tm value ( Tmdrug-DNA )-TmDNA ) was obtained for the covalently cross-linked compound in the absence of formaldehyde using calf thymus DNA at 0.1 M; format: ADME; details: cattle; in short: as §1
Bos taurus [14] = species: Bos taurus; assay: Delta Tm value ( Tmdrug-DNA )-TmDNA ) was obtained for the covalently cross-linked compound in the absence of formaldehyde using calf thymus DNA at 0.25 M; format: ADME; details: cattle; in short: as §1
Bos taurus [15] = species: Bos taurus; assay: Delta Tm value ( Tmdrug-DNA )-TmDNA ) was obtained for the covalently cross-linked compound in the absence of formaldehyde using calf thymus DNA at 0.5 M; format: ADME; details: cattle; in short: as §1
Bos taurus [16] = species: Bos taurus; assay: Delta Tm value ( Tmdrug-DNA )-TmDNA ) was obtained for the covalently cross-linked compound in the absence of formaldehyde using calf thymus DNA at 1 M; format: ADME; details: cattle; in short: as §1
Bos taurus [17] = species: Bos taurus; assay: Delta Tm value ( Tmdrug-DNA )-TmDNA ) was obtained for the covalently cross-linked compound in the presence of formaldehyde using calf thymus DNA at 0.1 M; format: ADME; details: cattle; in short: as §2
Bos taurus [18] = species: Bos taurus; assay: Delta Tm value ( Tmdrug-DNA )-TmDNA ) was obtained for the covalently cross-linked compound in the presence of formaldehyde using calf thymus DNA at 0.25 M; format: ADME; details: cattle; in short: as §2
Bos taurus [19] = species: Bos taurus; assay: Delta Tm value ( Tmdrug-DNA )-TmDNA ) was obtained for the covalently cross-linked compound in the presence of formaldehyde using calf thymus DNA at 0.5 M; format: ADME; details: cattle; in short: as §2
Bos taurus [20] = species: Bos taurus; assay: Delta Tm value ( Tmdrug-DNA )-TmDNA ) was obtained for the covalently cross-linked compound in the presence of formaldehyde using calf thymus DNA at 1 M; format: ADME; details: cattle; in short: as §2
Bos taurus [21] = species: Bos taurus; assay: Delta Tm value ( Tmdrug-DNA )-TmDNA ) was obtained for the covalently cross-linked compound in the presence of formaldehyde using calf thymus DNA.; format: ADME; details: cattle; in short: as §2
[22] = Delta Tm value ( Tmdrug-DNA )-TmDNA ) was obtained for the covalently cross-linked compound in the presence of formaldehyde using poly(dA-dC).poly(dG-dT) at 0.05 M; format: ADME; in short: as §2
[23] = Delta Tm value ( Tmdrug-DNA )-TmDNA ) was obtained for the covalently cross-linked compound in the presence of formaldehyde using poly(dA-dC).poly(dG-dT) at 0.1 M; format: ADME; in short: as §2
[24] = Delta Tm value ( Tmdrug-DNA )-TmDNA ) was obtained for the covalently cross-linked compound in the presence of formaldehyde using poly(dA-dC).poly(dG-dT) at 0.25 M; format: ADME; in short: as §2
[25] = Delta Tm value ( Tmdrug-DNA )-TmDNA ) was obtained for the covalently cross-linked compound in the presence of formaldehyde using twice of poly(dA-dT); format: ADME; in short: as §2
[26] = test system: [poly(dA-dT)]2 (synthetic); assay: Delta Tm value ( Tmdrug-DNA )-TmDNA ) was obtained for the covalently cross-linked compound in the absence of formaldehyde using twice of poly(dA-dT); details: in vivo
[27] = test system: poly(dA-dC)·poly(dG-dT) (synthetic); assay: Delta Tm value ( Tmdrug-DNA )-TmDNA ) was obtained for the covalently cross-linked compound in the absence of formaldehyde using poly(dA-dC).poly(dG-dT); details: in vitro
[28] = test system: poly(dA-dC)·poly(dG-dT) (synthetic); assay: Delta Tm value ( Tmdrug-DNA )-TmDNA ) was obtained for the covalently cross-linked compound in the presence of formaldehyde using poly(dA-dC).poly(dG-dT); details: in vitro
[29] = test system: [poly(dA-dT)]2 (synthetic); assay: Delta Tm value ( Tmdrug-DNA )-TmDNA ) was obtained for the covalently cross-linked compound in the absence of formaldehyde using twice of poly(dA-dT) at 0.1 M; details: in vivo
[30] = test system: [poly(dA-dT)]2 (synthetic); assay: Delta Tm value ( Tmdrug-DNA )-TmDNA ) was obtained for the covalently cross-linked compound in the absence of formaldehyde using twice of poly(dA-dT) at 0.05 M; details: in vivo
[31] = test system: [poly(dA-dT)]2 (synthetic); assay: Delta Tm value ( Tmdrug-DNA )-TmDNA ) was obtained for the covalently cross-linked compound in the absence of formaldehyde using twice of poly(dA-dT) at 0.25 M; details: in vivo
[32] = test system: poly(dA-dC)·poly(dG-dT) (synthetic); assay: Delta Tm value ( Tmdrug-DNA )-TmDNA ) was obtained for the covalently cross-linked compound in the absence of formaldehyde using poly(dA-dC).poly(dG-dT) at 0.1 M; details: in vitro
[33] = test system: poly(dA-dC)·poly(dG-dT) (synthetic); assay: Delta Tm value ( Tmdrug-DNA )-TmDNA ) was obtained for the covalently cross-linked compound in the absence of formaldehyde using poly(dA-dC).poly(dG-dT) at 0.05 M; details: in vitro
[34] = test system: poly(dA-dC)·poly(dG-dT) (synthetic); assay: Delta Tm value ( Tmdrug-DNA )-TmDNA ) was obtained for the covalently cross-linked compound in the absence of formaldehyde using poly(dA-dC).poly(dG-dT) at 0.25 M; details: in vitro

COC1C(CO)OC(n2c3ccccc3c3c4c(c5c6ccccc6[nH]c5c32)C(=O)N(N)C4=O)C(N)C1O (centres undefined)
Delta Tm [1]: 0 °C
Delta Tm [2]: 5.9 °C
Delta Tm [3]: 11.9 °C
Delta Tm [4]: 31 °C
Delta Tm [5]: 50.8 °C
Delta Tm [6]: 3.1 °C
Delta Tm [7]: 6 °C
Delta Tm [8]: 10 °C
Delta Tm [9]: 0 °C and -1 °C
Delta Tm [10]: 2 °C
Delta Tm [11]: 8.9 °C
Delta Tm (Bos taurus [12]): 2 °C
Delta Tm (Bos taurus [13]): 4 °C
Delta Tm (Bos taurus [14]): 6.7 °C
Delta Tm (Bos taurus [15]): 6.5 °C
Delta Tm (Bos taurus [16]): 6.7 °C
Delta Tm (Bos taurus [17]): 11.9 °C
Delta Tm (Bos taurus [18]): 22.3 °C
Delta Tm (Bos taurus [19]): 26.2 °C
Delta Tm (Bos taurus [20]): 28.7 °C
Delta Tm (Bos taurus [21]): 0 °C
Delta Tm [22]: 6.7 °C
Delta Tm [23]: 12.4 °C
Delta Tm [24]: 21.2 °C
Delta Tm [25]: 0 °C
Delta Tm [26]: 0 °C
Delta Tm [27]: 0 °C
Delta Tm [28]: -2 °C
Delta Tm [29]: 3 °C
Delta Tm [30]: 2 °C
Delta Tm [31]: 4.8 °C
Delta Tm [32]: 1.8 °C
Delta Tm [33]: 1 °C
Delta Tm [34]: 2.9 °C
